Consider three compounds from paper PMC4501086 (Nature, 2014).

Like-named read-outs stand apart in the source and are kept apart here.

One data set addresses p110β (Homo sapiens, UniProt P42338). Put plainly: PI3K isoform inhibition, Ki and IC50. Format: biochemical.
Another data set concerns 4T1 tumour. Put plainly: 4T1 breast cancer model, orthotopic in mammary fat pad, oral PI-3065. Format: in vivo, female WT BALB/c mice. Particulars: 75 mg/kg daily per os. A digest of the protocol: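 Luciferase-labelled 4T1 cells (10^5) inoculated into the mammary/breast fat pad 12 h after the first oral dose of vehicle or test compound (75 mg/kg daily, 36 days). Tumour growth followed by luciferase imaging and caliper volume. Tumour weight and luciferase activity measured in tumours excised 35 days after inoculation. Metastasis incidence by H&E histology as % of tumour-bearing mice. Body weight change from day 0. Mann-Whitney test.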

A further data set deals with p110δ (Homo sapiens, UniProt O00329). Put plainly: PI3K isoform inhibition, Ki and IC50. Format: biochemical.
For the next data set, the target named is p110α (Homo sapiens, UniProt P42336). Put plainly: PI3K isoform inhibition, Ki and IC50. Format: biochemical.
In another data set the test system is 4T1 cells. In words: Proliferation of 4T1 cells in vitro. Format: cell-based, mouse. Particulars: 4 h treatment, washing, MTS staining after 48 h culture.
In data set [1] the test system is CD69 expression in anti-IgM stimulated whole blood. In words: anti-IgM stimulated human whole blood, FACS for CD69. It counts as cell-based. Conditions: read-out: anti-IgM stimulated whole blood CD69 expression IC50.
A further data set has as its system 72 protein kinases. Put plainly: KinaseProfiler assay. It counts as biochemical. Particulars: at ≤ 10 μM.
Data set [2] has as its system pancreatic ductal adenocarcinoma (PDAC). Put plainly: KPC model of pancreatic ductal adenocarcinoma, treatment of palpable disease. Format: in vivo, KPC mice. Summed up: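 KPC mice (endogenous mutant KrasG12D and p53R172H in Pdx1+ pancreatic cells) developed palpable disease before vehicle or test compound (75 mg/kg) began. Read-outs were survival, macrometastases and pathology by H&E, Treg (% of CD4+) and CD44high cells (% of CD8+) in draining lymph nodes, and CD8+ cells (% of CD45+) in normal pancreas versus PDAC lesions. Mann-Whitney test.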

The target of a further data set is p110γ (Homo sapiens, UniProt P48736). Put plainly: PI3K isoform inhibition, Ki and IC50. Format: biochemical.
For data set [3], the system named is chronic lymphocytic leukaemia (CLL) and non-Hodgkin's lymphoma. Conditions: cited from earlier work.
[4] abbreviates: 36 consecutive days, 4T1 tumour-bearing mice.
Setting [5] is: 75 mg/kg, treatment after palpable disease.

Chain of p110β (P42338 whole entry, species assumed, canonical isoform): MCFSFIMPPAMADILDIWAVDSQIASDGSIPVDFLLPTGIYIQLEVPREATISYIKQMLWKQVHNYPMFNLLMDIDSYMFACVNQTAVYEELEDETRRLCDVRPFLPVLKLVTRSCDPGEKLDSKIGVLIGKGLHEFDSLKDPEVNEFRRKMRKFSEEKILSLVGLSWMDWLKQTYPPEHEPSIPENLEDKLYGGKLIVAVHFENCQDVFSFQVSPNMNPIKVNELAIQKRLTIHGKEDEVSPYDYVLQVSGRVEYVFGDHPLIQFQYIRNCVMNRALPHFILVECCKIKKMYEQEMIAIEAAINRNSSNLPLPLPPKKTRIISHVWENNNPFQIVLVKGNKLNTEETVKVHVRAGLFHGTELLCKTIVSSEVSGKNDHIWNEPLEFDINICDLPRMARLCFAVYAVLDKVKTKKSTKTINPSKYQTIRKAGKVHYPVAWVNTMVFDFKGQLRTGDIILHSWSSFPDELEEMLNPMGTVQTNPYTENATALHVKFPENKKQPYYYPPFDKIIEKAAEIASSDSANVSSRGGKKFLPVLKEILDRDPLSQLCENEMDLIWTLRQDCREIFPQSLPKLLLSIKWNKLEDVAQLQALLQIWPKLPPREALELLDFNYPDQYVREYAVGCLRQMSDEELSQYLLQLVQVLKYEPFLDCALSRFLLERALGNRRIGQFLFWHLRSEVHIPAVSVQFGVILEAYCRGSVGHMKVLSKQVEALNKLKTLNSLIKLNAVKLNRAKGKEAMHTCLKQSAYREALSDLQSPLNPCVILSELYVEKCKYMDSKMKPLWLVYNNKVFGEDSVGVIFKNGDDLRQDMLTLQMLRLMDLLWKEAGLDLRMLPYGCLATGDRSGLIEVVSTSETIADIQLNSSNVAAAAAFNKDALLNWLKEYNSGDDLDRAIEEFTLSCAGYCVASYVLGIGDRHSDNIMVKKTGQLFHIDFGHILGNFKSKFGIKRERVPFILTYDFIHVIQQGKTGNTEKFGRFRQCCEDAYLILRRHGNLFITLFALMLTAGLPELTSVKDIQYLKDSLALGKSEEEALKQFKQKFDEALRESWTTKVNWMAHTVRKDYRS
Chain of p110β (P27986 whole entry partner, species assumed, canonical isoform): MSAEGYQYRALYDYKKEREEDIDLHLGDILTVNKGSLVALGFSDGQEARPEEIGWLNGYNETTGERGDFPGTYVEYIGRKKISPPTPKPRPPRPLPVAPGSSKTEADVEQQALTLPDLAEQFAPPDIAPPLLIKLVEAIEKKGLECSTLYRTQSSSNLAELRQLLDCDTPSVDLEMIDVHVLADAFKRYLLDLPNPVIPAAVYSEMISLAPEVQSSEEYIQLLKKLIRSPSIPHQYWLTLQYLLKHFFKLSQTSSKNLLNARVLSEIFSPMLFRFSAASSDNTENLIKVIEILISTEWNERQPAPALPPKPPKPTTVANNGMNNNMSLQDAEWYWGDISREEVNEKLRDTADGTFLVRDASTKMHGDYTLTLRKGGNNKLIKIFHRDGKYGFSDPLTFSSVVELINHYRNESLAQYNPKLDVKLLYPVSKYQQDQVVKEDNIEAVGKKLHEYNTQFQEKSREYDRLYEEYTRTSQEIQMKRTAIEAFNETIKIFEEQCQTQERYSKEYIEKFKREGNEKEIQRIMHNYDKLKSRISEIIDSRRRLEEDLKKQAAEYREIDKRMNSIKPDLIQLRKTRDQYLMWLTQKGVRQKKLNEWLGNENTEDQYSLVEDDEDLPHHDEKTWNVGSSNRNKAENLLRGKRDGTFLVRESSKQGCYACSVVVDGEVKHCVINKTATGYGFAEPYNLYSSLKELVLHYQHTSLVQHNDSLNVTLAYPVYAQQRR
Chain of p110γ (P48736 whole entry, species assumed, canonical isoform): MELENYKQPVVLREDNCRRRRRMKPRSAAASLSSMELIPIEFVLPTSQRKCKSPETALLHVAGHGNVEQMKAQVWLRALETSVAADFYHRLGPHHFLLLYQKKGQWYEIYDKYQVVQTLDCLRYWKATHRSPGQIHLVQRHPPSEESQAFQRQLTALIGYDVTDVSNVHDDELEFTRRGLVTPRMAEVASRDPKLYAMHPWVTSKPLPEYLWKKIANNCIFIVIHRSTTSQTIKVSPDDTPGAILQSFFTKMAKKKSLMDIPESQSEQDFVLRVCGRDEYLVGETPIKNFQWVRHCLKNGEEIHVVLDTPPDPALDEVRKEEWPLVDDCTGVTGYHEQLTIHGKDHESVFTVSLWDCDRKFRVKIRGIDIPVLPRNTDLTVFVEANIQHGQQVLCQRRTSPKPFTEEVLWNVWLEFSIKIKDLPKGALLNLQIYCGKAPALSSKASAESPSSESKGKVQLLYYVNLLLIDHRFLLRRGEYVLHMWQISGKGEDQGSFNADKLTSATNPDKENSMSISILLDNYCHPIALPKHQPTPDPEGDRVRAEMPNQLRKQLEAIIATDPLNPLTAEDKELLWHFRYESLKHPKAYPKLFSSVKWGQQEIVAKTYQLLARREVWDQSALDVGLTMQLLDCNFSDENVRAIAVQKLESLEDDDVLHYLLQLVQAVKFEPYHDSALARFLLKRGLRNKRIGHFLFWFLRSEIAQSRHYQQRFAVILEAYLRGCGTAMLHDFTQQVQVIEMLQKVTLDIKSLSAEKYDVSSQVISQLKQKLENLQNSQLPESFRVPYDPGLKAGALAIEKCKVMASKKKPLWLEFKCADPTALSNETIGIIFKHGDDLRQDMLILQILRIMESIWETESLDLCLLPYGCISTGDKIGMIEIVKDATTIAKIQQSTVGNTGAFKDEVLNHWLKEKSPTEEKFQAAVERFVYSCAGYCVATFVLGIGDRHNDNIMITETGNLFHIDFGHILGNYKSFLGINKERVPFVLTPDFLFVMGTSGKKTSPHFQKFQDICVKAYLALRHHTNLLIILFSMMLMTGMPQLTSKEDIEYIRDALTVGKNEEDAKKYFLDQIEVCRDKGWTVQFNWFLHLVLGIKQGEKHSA
Chain of p110δ (O00329 whole entry, species assumed, canonical isoform): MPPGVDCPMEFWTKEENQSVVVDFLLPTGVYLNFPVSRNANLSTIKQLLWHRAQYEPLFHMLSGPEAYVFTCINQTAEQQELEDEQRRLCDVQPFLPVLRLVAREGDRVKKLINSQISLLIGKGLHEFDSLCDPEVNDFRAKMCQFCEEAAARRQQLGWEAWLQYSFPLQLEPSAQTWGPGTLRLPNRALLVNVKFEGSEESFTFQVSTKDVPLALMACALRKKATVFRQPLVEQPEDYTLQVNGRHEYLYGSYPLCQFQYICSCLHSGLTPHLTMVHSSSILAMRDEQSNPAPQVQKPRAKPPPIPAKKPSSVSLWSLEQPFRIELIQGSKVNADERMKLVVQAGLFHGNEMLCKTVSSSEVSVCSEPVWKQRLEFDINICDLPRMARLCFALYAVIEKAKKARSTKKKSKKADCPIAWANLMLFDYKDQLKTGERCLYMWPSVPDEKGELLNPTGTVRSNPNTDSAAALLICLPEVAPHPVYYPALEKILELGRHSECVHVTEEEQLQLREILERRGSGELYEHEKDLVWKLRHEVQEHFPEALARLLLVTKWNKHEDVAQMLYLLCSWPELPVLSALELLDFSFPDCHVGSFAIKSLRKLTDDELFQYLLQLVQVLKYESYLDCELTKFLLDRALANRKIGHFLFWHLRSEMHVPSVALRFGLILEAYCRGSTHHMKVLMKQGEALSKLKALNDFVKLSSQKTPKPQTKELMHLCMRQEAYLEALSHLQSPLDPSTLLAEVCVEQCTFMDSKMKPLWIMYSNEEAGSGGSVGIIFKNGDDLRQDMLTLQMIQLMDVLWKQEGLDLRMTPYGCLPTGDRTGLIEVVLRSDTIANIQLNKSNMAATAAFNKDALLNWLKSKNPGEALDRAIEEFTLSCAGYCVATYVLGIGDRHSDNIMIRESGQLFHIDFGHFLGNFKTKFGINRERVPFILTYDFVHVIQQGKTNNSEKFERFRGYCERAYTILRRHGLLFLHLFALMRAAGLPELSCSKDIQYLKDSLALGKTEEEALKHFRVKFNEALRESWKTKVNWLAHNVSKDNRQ
Chain of p110δ (P27986 whole entry partner, species assumed, canonical isoform): as the sequence (P27986 whole entry partner, species assumed, canonical isoform) above
Chain of p110α (P42336 whole entry, species assumed, canonical isoform): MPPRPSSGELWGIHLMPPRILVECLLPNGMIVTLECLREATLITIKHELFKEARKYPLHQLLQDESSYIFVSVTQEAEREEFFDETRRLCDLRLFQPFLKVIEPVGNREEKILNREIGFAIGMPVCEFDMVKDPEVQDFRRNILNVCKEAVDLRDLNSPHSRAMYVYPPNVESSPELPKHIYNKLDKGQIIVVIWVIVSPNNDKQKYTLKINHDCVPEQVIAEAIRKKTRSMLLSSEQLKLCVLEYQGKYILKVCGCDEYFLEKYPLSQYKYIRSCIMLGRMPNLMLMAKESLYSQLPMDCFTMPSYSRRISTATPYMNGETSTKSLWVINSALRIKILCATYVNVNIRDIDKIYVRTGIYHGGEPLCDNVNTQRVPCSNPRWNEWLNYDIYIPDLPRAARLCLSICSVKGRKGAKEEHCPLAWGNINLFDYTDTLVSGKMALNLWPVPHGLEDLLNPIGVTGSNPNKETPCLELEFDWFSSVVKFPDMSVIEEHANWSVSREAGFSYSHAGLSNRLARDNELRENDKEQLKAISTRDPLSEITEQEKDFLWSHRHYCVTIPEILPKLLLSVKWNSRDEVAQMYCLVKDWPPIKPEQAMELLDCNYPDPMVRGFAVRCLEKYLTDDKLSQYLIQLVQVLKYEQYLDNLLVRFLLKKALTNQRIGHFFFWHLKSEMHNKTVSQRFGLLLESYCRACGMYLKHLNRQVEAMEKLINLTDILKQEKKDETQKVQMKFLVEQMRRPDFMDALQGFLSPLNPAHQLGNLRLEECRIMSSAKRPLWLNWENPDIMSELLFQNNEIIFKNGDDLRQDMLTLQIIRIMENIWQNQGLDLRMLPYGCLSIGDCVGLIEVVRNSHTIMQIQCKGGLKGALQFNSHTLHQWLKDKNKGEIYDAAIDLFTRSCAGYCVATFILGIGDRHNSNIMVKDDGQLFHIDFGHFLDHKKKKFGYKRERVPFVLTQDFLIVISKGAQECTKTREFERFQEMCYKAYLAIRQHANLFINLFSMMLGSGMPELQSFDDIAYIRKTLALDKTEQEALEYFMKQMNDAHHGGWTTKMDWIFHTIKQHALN
Chain of p110α (P27986 whole entry partner, species assumed, canonical isoform): as the sequence (P27986 whole entry partner, species assumed, canonical isoform) above

A word on the IC50: it is the concentration needed to halve the response being measured. The term Ki denotes the equilibrium dissociation constant of an inhibitor or competing ligand from its target. High values mean weaker binding, low ones tighter binding. Regarding `Fc1ccc2[nH]ccc2c1-c1nc(N2CCOCC2)c2sc(CN3CCN(CC4CC4)CC3)cc2n1` [PI-3065], at p110β, half-maximal inhibition (IC50) required 0.6 µM and the Ki is 0.13 µM. Moreover, in the data set with 4T1 tumour (setting [4]), the body weight loss result is listed as “did not induce weight loss” and the “tolerability of long-term administration” value was “well-tolerated”. Also, in the data set with 4T1 tumour (36 days), the 4T1 metastasis result is recorded as “suppressed” and the 4T1 tumour growth result is on record as “suppressed”. Besides, on p110δ, the affinity corresponds to a Ki of 0.0015 µM. The compound further gave an inhibition constant Ki on p110α of 0.11 µM. Moreover, the “in vitro growth inhibition of 4T1 cells” value in the data set with 4T1 cells is “not growth-inhibited”. Further, in data set [1] (Homo sapiens), the half-inhibitory concentration (IC50) was 0.038 µM. Also, in the data set on 72 protein kinases, the “activity against 72 protein kinases” value is on record as “No significant activity”. In addition, in data set [2] (setting [5]), the “incidence of metastases and other disease-associated pathologies” value is reported as “reduced”; the “survival of KPC mice” value is recorded as “prolonged survival”. The “infiltrating CD8+ T cells in pancreatic lesions” value in data set [2] (14 days after treatment) was “relatively more”. In data set [2] (after 7 days of treatment), the “levels of CD44high CD8+ lymphocytes in the draining lymph nodes” value was “higher levels” and the “relative abundance of peripheral Treg in lymph nodes” value is listed as “reduced”. Also, on p110γ, the IC50 was more than 10 µM and the Ki is 0.94 µM.

As to `CC[C@H](Nc1ncnc2[nH]cnc12)c1nc2cccc(F)c2c(=O)n1-c1ccccc1` [Idelalisib], the IC50 in [1] (Homo sapiens) came out at 0.06 µM. In addition, in data set [3], the “therapeutic impact in patients” value is listed as “impressive therapeutic impact”.

As for `Cc1ccccc1-n1c(Cn2cnc3c(N)ncnc32)nc2cccc(C)c2c1=O` [IC87114], the concentration for half-maximal inhibition (IC50) in data set [1] (human whole blood, anti-IgM, FACS for CD69) came out at 3.5 µM.
